High-throughput results deposited in PubChem BioAssay by several laboratories.
UBC13 polyUb = human UBC13 polyubiquitination inhibition. P61088. UBC13 polyubiquitin chain formation, TR-FRET. inhibition, % at 20 µM. 330,000 tested, 0.47% active. AID 485273; in the data active = inhibition above about 45%, passing the limit was not always enough; inconclusive = no clear call, values can overlap the other calls
Apaf-1 inh = human Apaf-1 inhibition | O14727 | reconstituted apoptosome caspase-3 activity, DEVD-Rh110 fluorescence | inhibition, % at 20 µM | 330,000 tested, 0.71% active; active = inhibition of at least 40% at 20 µM;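 note: plate controls were DMSO wells for no effect and DEVD-CHO caspase inhibitor wells for full effect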
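Material: reconstituted apoptosome with Apaf-1, cytochrome c, caspase-9, procaspase-3, dATP; medium: pH 7.5 Hepes buffer with CHAPS, BSA, DTT; also added: cytochrome c and DEVD-Rh110 substrate; timing: 30 min plus 50 min, RT; signal: Rh110 fluorescence intensity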
DNA FID counter = fluorescent intercalator displacement, NS3 helicase counter-screen; inhibition, % at 7.9 µM; DNA fluorescent intercalator displacement, fluorescence; 290,000 tested, 0.17% active; AID 1845; in the data active = inhibition above about 37%;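 note: 0% = vehicle and 100% = reference compound; higher means more ethidium bromide displaced from hairpin DNA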
ANO1 block = inhibitors of mouse TMEM16A calcium-activated chloride channel; Q8BHY3; HEK293 TMEM16A/YFP iodide influx fluorescence, ionomycin; normalized B-score (activity score, 25-100; higher = stronger inhibition) at 10 µM; 310,000 tested, 1.2% active;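 active = ratio plate-corrected score three or more library SD toward inhibition, starting fluorescence score within five deviations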;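 note: score derived from kinetic fluorescence span divided by baseline fluorescence per well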
Target sequence (Q8BHY3 whole entry, looked up): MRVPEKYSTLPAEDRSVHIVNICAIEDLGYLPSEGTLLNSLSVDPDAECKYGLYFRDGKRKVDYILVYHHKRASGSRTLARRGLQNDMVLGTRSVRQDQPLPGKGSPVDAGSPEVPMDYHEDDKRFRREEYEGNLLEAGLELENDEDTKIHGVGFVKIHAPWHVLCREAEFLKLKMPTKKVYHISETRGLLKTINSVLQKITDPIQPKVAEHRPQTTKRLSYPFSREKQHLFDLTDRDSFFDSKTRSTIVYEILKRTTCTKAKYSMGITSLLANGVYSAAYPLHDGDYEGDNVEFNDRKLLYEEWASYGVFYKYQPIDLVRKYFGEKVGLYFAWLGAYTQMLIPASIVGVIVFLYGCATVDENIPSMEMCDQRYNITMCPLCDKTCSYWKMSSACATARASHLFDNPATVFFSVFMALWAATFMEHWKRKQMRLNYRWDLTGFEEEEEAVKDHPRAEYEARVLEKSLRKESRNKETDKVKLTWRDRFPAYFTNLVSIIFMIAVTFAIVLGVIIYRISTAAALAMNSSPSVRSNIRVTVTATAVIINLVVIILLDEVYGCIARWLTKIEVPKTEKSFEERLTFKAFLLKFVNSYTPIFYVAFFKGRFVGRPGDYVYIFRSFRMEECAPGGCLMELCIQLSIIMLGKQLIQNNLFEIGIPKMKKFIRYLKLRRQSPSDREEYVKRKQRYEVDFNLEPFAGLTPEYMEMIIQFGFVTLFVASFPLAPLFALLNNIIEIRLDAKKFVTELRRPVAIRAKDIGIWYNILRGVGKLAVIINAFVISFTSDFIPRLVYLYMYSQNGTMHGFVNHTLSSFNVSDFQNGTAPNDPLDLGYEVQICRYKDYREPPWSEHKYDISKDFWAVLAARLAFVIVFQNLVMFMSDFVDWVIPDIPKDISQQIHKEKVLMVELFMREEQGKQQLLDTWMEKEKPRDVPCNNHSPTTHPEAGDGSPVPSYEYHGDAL
TMEM16A act = activates or potentiates the mouse TMEM16A chloride channel; HEK293 TMEM16A/YFP-H148Q/I152L, iodide quench fluorescence; active compounds read low; 340,000 tested, 0.3% active; Q8BHY3; B-score at 10 µM;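 active = fluorescence-ratio B-score plate-corrected deviation score at least 3 library SD below zero, with starting fluorescence score within 5 deviations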;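 note: channel opened by trigger with iodide after compound preincubation; score built on the fluorescence ratio of max minus min over baseline; more negative score means more quench and so TMEM16A activation or potentiation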
Numbers without * were called inactive; i = inactive; ? = inconclusive; / = no result given. Shown are actives, neighbours in structure and some others; about 2.4% of the full set was active somewhere.

SMILES | UBC13 polyUb | Apaf-1 inh | DNA FID counter | ANO1 block | TMEM16A act
Cc1cc2c(c(=O)o1)C(c1cccs1)C(C#N)=C(N)O2 (configuration not stated) | -6.1 | -2.2 | -4.0 | i | i
COc1ccc2nc(NC(=O)CSc3nnc4n3C(C)(C)Cc3ccccc3-4)sc2c1 | -5.3 | 17.4 | -3.5 | i | -7.98*
COc1ccc(NS(=O)(=O)c2ccc(Br)cc2)cn1 | 6.9 | -1.9 | -5.5 | i | i
COc1ccccc1-c1nnc2sc(-c3cc4ccccc4o3)nn12 | 5.6 | 22.1 | -3.5 | 100* | i
COc1cc(/C=N/NC(=S)NC2CC3CC2C2C=CCC32)ccc1O (configuration not stated) | -1.6 | 2.3 | -13.8 | 100* | i
CCCCn1c(N)c(N(CCC(C)C)C(=O)c2oc3ccc(OCC)cc3c2C)c(=O)[nH]c1=O | -9.2 | 6.3 | / | i | i
CCn1c(SCC(=O)N2c3ccccc3Sc3ccc(Cl)cc32)nc2c1c(=O)n(C)c(=O)n2C | / | / | -0.5 | / | /
CCOC(=O)c1cnc2c(C)c(Cl)ccc2c1NCCCN1CCOCC1 | 21.4 | 5.2 | 54.4* | i | i
CCOC(=O)N1CCC(NC(=O)C(Cc2ccccc2)NC(=O)C2CCCCC2)CC1 (configuration not stated) | 2.6 | 4.3 | -4.0 | i | i
CC(C)N=C(NS(=O)(=O)NC(=O)c1ccccc1)c1ccccc1 | -4.1 | -16.9 | 1.4 | i | i
O=C(CCS(=O)(=O)c1ccccc1)Nc1nc(-c2cccs2)cs1 | -2.9 | 6.5 | -21.5 | i | -7.85*
COc1ccccc1N=c1oc2c(OC)cccc2cc1C(=O)NCc1ccco1 | -20.2 | 15.6 | 1.7 | 25* | i
Cc1cc(NC(=O)CSCC(=O)N(C)Cc2ccc(F)cc2)no1 | 18.9 | 15.8 | -5.8 | i | i
CC1CCCC(NCC(O)COC(c2ccc(F)cc2)c2ccc(F)cc2)C1C (configuration not stated) | 14.9 | 11.3 | 46.5* | i | i
Cc1ccc(S(=O)(=O)N2CCC(=O)N(C(COCc3ccc(Cl)cc3Cl)Cc3ccccc3)CC2)cc1 (configuration not stated) | -8.5 | 19.6 | -4.7 | i | -28.6*
O=c1[nH]c(SCc2nc3c(cnn3-c3ccccc3)c(=O)[nH]2)nc2ccccc12 | / | / | -1.4 | / | i
N#C/C(=N\Nc1ccc(Cl)cc1)C(N)=S | -3.7 | 17.1 | 0.6 | 100* | i
O=S(=O)(N/N=C/c1ccc(F)cc1)c1ccccc1 | 1.0 | 15.5 | 0.2 | 25* | i
CC(C)c1ccc(NC(=S)Nc2ccc(OC(F)(F)F)cc2)cc1 | -10.5 | 5.8 | 1.8 | i | i
O=C(O)c1cccc(NC(=S)N/N=C/c2ccccc2OCc2cccc(Br)c2)c1 | / | / | -21.4 | / | i
Cc1cc(C(=O)CSc2nncs2)c(C)n1-c1c(C)n(C)n(-c2ccccc2)c1=O | -7.5 | 2.5 | -8.0 | i | i
Cn1c(SCC(=O)NNC(=O)c2ccccc2)nnc1C(F)(F)F | 3.6 | -96.9 | / | / | i
CC(=O)c1ccc(OCCCC(=O)N2CCN(S(=O)(=O)c3cc(C)ccc3C)CC2)cc1 | -5.2 | 16.1 | / | i | i
Cc1ccc(/C=N/Nc2ncc(Cl)cc2Cl)s1 | -2.0 | -6.8 | -9.7 | 25* | i
CN1C(=O)/C(=C/c2ccc(C(=O)Nc3ccc(O)cc3C(=O)O)cc2)SC1=S | -38.1 | 34.8 | 38.9* | i | i
SMILES | UBC13 polyUb | Apaf-1 inh | DNA FID counter | ANO1 block | TMEM16A act
O=c1[nH]c(CSc2nc3ccccc3[nH]2)nc2c1cnn2-c1ccccc1 | -3.1 | 10.4 | -12.2 | 100* | i
NS(=O)(=O)c1ccc(CNC(=S)Nc2ccc(Cl)c(Cl)c2)cc1 | 8.2 | 8.5 | 6.2 | i | -5.27*
COc1ccc(-c2csc(NC(C)c3nc4cc(C(F)(F)F)ccc4n3CCOCCO)n2)cc1 (configuration not stated) | 21.7 | 18.5 | / | 25* | i
O=C(Nc1nnc(-c2ccc3c(c2)CCCC3)o1)C1COc2ccccc2O1 (configuration not stated) | -1.6 | 5.2 | -30.9 | 25* | i
CC(C)C(C(=O)Nc1ccc2c(c1)OCCOCCOCCOCCO2)N1C(=O)c2ccccc2C1=O (configuration not stated) | -7.7 | -3.4 | -23.3 | i | i
CN(N)c1ccc2c(C(F)(F)F)cc(C(F)(F)F)nc2n1 | -12.8 | -4.1 | -0.8 | i | i
CCn1cc(/C=N\NC(=O)C2(C)CC2(Cl)Cl)c(C)n1 (configuration not stated) | 4.0 | 1.0 | -4.3 | i | i
O=C(c1ccc(S(=O)(=O)N2CCOCC2)cc1)N(c1cccc(Cl)c1)C1C=CS(=O)(=O)C1 (configuration not stated) | -6.5 | -2.5 | -10.5 | i | i
COc1ccc(C(=O)C2CCCN(Cc3ccc4nonc4c3)C2)cc1F (configuration not stated) | -5.5 | 2.3 | -3.7 | 25* | i
c1ccc(-c2nc(NCCCn3ccnc3)c3oc4ccccc4c3n2)cc1 | 16.2 | 7.3 | 17.8 | i | i
CNc1nc(-c2cccs2)cc(C(F)(F)F)c1C#N | 10.5 | -8.2 | -6.2 | i | i
Cc1ccccc1OCC(O)CN(CCO)Cc1ccccc1 (configuration not stated) | -16.4 | 0.0 | 5.3 | i | -37.9*
ON1C(c2ccc(Cl)cc2Cl)N(O)[C@H]2CCCC[C@H]21 (some centres not stated) | 5.1 | 6.6 | -2.0 | 100* | i
O=C(N/N=C/c1cc([N+](=O)[O-])ccc1O)c1cc(-c2ccccc2)nc2ccccc12 | -63.8 | 6.1 | 2.9 | 25* | i
COc1ccc(CCn2c(=N)c(C(=O)NCCN3CCOCC3)cc3c(=O)n4cccc(C)c4nc32)cc1OC | -9.2 | -1.4 | 56.2* | i | i
Cc1ccc(C(C(=O)NC2CCCCC2)N(Cc2ccccc2)C(=O)Cc2c[nH]c3ccccc23)o1 (configuration not stated) | -12.5 | 35.0 | -29.8 | i | i
Cc1ccc2nc(SCC(=O)N(CC(C)C)c3c(N)n(Cc4ccccc4)c(=O)[nH]c3=O)[nH]c2c1 | 17.4 | -5.5 | -33.2 | i | i
COc1ccc(-c2oc(=O)c3cc(OC)c(OC)cc3c2/C=C/c2cccc([N+](=O)[O-])c2)cc1 | -14.4 | 3.7 | / | / | i
COc1c(CC=C(C)C)cc(C2CC(=O)c3c(O)cc(O)cc3O2)cc1CC=C(C)C (configuration not stated) | -31.5 | -0.8 | / | i | i
CCOc1ccccc1CN1CCC(CO)(CCOc2ccccc2)CC1 | 10.2 | -7.7 | 42.1* | i | i
O=C(OCc1ccccc1)N(CCCCN(CCCNCc1ccccc1)C(=O)OCc1ccccc1)CCCNCc1ccccc1 | / | / | / | / | -5.37*
Cc1cn2c(N)c(C=C3C=C(Cl)C(=O)C(Cl)=C3)c(=O)nc2s1 | -37.0 | 13.3 | -4.2 | / | -6.78*
Cc1oc(-c2ccccc2)cc1C(=O)Nc1cccc2ccccc12 | 2.4 | 10.4 | -8.7 | i | i
Cc1cccc(C)c1OCc1cc(C(=O)N2CCN(C3CCCC3)CC2)no1 | 2.6 | 7.0 | 17.9 | i | i
